Assay results as given in ChEMBL document CHEMBL4813978 (Bioorg Med Chem Lett, 2021).

How the values were obtained:
D(2) dopamine receptor = D(2) dopamine receptor (Homo sapiens, UniProt P14416); test: Antagonist activity at human D2 receptor expressed in CHO cells assessed as inhibition of dopamine-induced calcium accumulation; assay type: functional, cell-based
[1] = molecular target: T1, Muscarinic acetylcholine receptor M4 (Homo sapiens, UniProt P08173); test: Agonist activity at muscarinic M4 receptor (unknown origin) expressed in CHO cells; assay type: functional, cell-based
T1 sequence (P08173 whole entry): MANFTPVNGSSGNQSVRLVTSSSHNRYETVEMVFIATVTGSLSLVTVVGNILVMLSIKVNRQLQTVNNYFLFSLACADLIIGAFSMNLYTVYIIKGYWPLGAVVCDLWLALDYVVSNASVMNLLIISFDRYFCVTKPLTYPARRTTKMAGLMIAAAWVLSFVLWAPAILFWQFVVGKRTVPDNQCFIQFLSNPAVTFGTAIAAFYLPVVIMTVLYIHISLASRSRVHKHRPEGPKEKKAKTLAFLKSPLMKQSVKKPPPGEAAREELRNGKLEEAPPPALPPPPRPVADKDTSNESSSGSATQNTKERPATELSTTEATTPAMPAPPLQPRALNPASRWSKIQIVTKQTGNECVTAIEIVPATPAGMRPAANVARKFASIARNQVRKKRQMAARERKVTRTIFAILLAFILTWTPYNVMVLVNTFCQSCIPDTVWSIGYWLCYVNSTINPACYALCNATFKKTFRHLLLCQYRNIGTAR
Method in brief: (§1)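 Agonist-mode EC50 with Emax. Emax given as mean ± SE of two or more experiments.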

[2] = molecular target: T2, Muscarinic acetylcholine receptor M1 (Homo sapiens, UniProt P11229); test: Agonist activity at muscarinic M1 receptor (unknown origin) expressed in CHO cells; assay type: functional, cell-based
T2 sequence (P11229 whole entry): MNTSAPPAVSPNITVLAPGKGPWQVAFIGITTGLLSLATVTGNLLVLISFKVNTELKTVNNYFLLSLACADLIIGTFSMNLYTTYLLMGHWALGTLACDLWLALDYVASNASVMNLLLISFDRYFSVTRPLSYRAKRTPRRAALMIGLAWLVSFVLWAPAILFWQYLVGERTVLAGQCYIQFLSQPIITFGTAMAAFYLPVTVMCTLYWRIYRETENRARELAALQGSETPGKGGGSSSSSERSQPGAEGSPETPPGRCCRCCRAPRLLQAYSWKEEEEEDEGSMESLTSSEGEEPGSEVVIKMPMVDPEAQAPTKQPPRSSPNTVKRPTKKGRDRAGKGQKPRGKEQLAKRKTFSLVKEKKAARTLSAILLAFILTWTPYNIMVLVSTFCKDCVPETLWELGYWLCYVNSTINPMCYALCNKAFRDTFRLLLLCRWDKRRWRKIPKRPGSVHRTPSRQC

[3] = molecular target: T3, Muscarinic acetylcholine receptor M2 (Homo sapiens, UniProt P08172); test: Agonist activity at muscarinic M2 receptor (unknown origin) expressed in CHO cells; assay type: functional, cell-based; method in brief: as §1
T3 sequence (P08172 whole entry): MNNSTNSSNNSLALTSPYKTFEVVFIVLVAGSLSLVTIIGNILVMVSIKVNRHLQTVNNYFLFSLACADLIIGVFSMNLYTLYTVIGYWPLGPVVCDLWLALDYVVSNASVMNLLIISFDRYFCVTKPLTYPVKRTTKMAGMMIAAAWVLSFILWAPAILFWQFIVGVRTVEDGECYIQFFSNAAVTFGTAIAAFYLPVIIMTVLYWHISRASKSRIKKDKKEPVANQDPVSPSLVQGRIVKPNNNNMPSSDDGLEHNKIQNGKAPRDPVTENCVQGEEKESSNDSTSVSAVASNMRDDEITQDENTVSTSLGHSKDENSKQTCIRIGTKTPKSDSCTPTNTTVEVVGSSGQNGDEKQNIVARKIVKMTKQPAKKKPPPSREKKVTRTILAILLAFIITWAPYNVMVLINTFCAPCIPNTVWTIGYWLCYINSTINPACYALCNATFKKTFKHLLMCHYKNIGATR

[4] = Drug concentration in po dosed mouse brain measured after 1 hr; assay type: ADME, organism-based; conditions: read-out: Drug uptake
[5] = molecular target: Muscarinic acetylcholine receptor M3 (Homo sapiens, UniProt P20309); test: Agonist activity at muscarinic M3 receptor (unknown origin) expressed in CHO cells; assay type: functional, cell-based
[6] = Glutathione reactivity of compound assessed as compound-dGSH conjugate formation incubated by fluorescence detector; assay type: physicochemical
Method in brief: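 Test compounds incubated with dansyl-glutathione (dGSH) and a human hepatocyte microsome fraction. The test compound–dGSH conjugate was quantified by fluorescence detection and reported as μmol/L.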

[7] = Drug concentration in po dosed mouse plasma measured after 1 hr; assay type: ADME, organism-based
[8] = Ratio of drug level in brain to plasma in po dosed mouse after 1 hr; assay type: ADME, organism-based; conditions: read-out: BPR
D(1A) dopamine receptor = D(1A) dopamine receptor (Homo sapiens, UniProt P21728); test: Antagonist activity at human D1 receptor expressed in CHO cells assessed as inhibition of dopamine-induced calcium accumulation; assay type: functional, cell-based
D(1A) dopamine receptor, sequence (P21728 whole entry): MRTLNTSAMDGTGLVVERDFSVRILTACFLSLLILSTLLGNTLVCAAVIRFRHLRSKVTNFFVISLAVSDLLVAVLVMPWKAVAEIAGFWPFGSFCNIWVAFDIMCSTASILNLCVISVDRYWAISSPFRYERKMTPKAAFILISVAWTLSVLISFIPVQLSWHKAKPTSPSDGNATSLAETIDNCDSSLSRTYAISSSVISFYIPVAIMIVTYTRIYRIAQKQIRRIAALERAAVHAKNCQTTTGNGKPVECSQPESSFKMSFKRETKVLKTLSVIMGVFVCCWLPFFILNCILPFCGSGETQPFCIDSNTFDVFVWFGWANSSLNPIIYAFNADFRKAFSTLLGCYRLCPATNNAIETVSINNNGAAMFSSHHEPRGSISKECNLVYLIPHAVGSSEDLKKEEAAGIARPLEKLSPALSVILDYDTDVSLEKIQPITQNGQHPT

D(2) dopamine receptor, sequence (P14416 whole entry): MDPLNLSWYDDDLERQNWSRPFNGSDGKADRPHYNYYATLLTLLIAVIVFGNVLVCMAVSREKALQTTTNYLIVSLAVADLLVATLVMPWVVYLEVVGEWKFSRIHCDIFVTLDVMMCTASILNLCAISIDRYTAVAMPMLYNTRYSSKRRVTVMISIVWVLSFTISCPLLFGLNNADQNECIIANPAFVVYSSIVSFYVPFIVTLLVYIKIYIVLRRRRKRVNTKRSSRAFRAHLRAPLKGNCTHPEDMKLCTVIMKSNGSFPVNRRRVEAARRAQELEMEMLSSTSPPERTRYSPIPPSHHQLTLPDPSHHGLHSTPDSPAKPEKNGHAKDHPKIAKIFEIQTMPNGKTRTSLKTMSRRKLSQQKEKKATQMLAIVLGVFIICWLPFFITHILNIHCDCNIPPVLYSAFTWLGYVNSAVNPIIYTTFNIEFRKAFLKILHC
Muscarinic acetylcholine receptor M3, sequence (P20309 whole entry): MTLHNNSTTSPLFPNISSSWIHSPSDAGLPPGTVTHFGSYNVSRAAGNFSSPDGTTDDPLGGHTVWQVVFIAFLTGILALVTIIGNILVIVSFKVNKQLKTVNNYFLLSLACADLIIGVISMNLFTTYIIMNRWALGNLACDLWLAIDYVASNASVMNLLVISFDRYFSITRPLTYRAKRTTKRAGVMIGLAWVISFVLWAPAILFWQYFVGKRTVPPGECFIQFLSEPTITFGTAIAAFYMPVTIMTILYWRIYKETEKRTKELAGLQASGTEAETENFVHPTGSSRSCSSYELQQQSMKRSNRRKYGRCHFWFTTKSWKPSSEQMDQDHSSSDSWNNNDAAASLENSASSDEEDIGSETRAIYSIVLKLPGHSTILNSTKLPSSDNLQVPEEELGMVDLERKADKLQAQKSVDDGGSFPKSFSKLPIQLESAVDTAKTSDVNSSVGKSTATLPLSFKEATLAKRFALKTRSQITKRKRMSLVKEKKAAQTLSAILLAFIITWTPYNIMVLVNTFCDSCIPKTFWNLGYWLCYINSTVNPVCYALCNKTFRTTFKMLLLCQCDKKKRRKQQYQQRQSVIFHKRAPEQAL

| EC50 [3] [µM] | EC50 [5] [µM] | concentration at 1 h [7] [nM] | Kp at 1 h [8] | Ki (D(1A) dopamine receptor) [µM] | SMILES | Ki (D(2) dopamine receptor) [µM] | EC50 [1] [µM] | EC50 [2] [µM] | concentration at 1 h [4] [nM] | Activity [6] [µmol/L] |
| --- | --- | --- | --- | --- | --- | --- | --- | --- | --- | --- |
| – | – | – | – | – | CN1CC=C(C2=Nc3cc(F)ccc3Nc3ccc(Cl)cc32)CC1 | 0.108 | > 10 | > 10 | – | – |
| – | – | – | – | – | Cc1ccc2c(c1)N=C(C1=C[C@H](C)N(C)CC1)c1cc(F)ccc1N2 | – | – | > 10 | – | – |
| – | – | – | – | – | CCN1CC=C(C2=Nc3cc(Cl)ccc3Nc3ccc(F)cc32)CC1 | 0.34 | > 10 | > 10 | – | 0.27 |
| – | – | – | – | – | CCc1ccc2c(c1)C(C1=C[C@H](C)N(C)CC1)=Nc1cc(Cl)ccc1N2 | – | – | > 10 | – | – |
| > 10 | > 10 | 360 | 5.2 | – | Cc1ccc2c(c1)N=C(C1=CCN(C)CC1)c1cc(F)ccc1N2 | – | > 10 | 0.31 | 1840 | – |
| – | – | – | – | – | CCc1ccc2c(c1)C(C1=CCN(C)CC1)=Nc1cc(C)ccc1N2 | – | > 10 | > 10 | – | – |
| > 10 | 0.64 | – | – | – | CN1CC=C(C2=Nc3cc(Cl)ccc3Nc3ccccc32)CC1 | – | > 10 | 0.35 | – | 0.21 |
| > 10 | 0.67 | – | – | 0.08 | Clc1ccc2c(c1)N=C(N1CCNCC1)c1ccccc1N2 [N-DESMETHYLCLOZAPINE] | 0.489 | – | 0.048 | – | – |
| > 10 | > 10 | – | – | 0.035 | CN1CC=C(C2=Nc3cc(Cl)ccc3Nc3ccc(F)cc32)CC1 | 0.41 | > 10 | 4.7 | – | 0.3 |
| – | – | – | – | – | CN1CCN(C2=Nc3cc(Cl)ccc3Nc3ccccc32)CC1 [CLOZAPINE] | – | – | – | – | 7.5 |
| – | – | – | – | – | COc1ccc2c(c1)C(C1=CCN(C)CC1)=Nc1cc(C)ccc1N2 | 0.329 | > 10 | > 10 | – | 0.07 |
| – | – | – | – | – | CC(C)N1CC=C(C2=Nc3cc(Cl)ccc3Nc3ccc(F)cc32)CC1 | – | > 10 | > 10 | – | 0.29 |

| SMILES | EC50 [3] [µM] | EC50 [5] [µM] | concentration at 1 h [7] [nM] | Kp at 1 h [8] | Ki (D(1A) dopamine receptor) [µM] | Ki (D(2) dopamine receptor) [µM] | EC50 [1] [µM] | EC50 [2] [µM] | concentration at 1 h [4] [nM] | Activity [6] [µmol/L] |
| --- | --- | --- | --- | --- | --- | --- | --- | --- | --- | --- |
| Cc1ccc2c(c1)N=C(C1=CCNCC1)c1cc(F)ccc1N2 | > 10 | > 10 | – | – | – | – | > 10 | > 10 | 63 | – |
| Cc1ccc2c(c1)N=C(C1=CCN(C)CC1)c1cc(C)ccc1N2 | – | – | – | – | 0.057 | 0.694 | > 10 | > 10 | – | 0.22 |
| Fc1ccc2c(c1)C(C1=CCNCC1)=Nc1cc(Cl)ccc1N2 | > 10 | > 10 | – | – | – | – | > 10 | > 10 | – | – |
